# Data published in ChEMBL document CHEMBL3822375, “Preclinical Characterization of 3β-(N-Acetyl l-cysteine methyl ester)-2aβ,3-dihydrogaliellalactone (GPA512), a Prodrug of a Direct STAT3 Inhibitor for the Treatment of Prostate Cancer” (J Med Chem, 2016).
# Active and inactive are the calls of the source. The rule behind the calls is not given here.
# Experiments:
# Mus musculus [1] = test: AUC (0 to infinity) in mouse plasma assessed as galiellalactone level at 10 mg/kg, po by LC-MS/MS analysis; type: ADME, organism-based; parameters: dose 10 mg/kg, route oral, time infinity; settings: in vivo
# In short: (§1)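 Single dose to mice; oral, iv or ip as listed, in 5% DMSO/50 mM citrate buffer pH 4.0 (dosing solutions 0.5, 2 or 5 mg/mL). Oral dosing at 20 mL/kg. Terminal blood under barbiturate anaesthesia at eight time-points to 8 h, n=3 mice per time-point, EDTA plasma. Acetonitrile precipitation with internal standard, LC-MS/MS against plasma calibration lines. Non-compartmental analysis on mean data, trapezoidal AUC.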
# [2] = Chemical stability of the compound in phosphate buffer saline assessed as half life at 10 uM at pH 7.4 by LC-MS/MS analysis; type: physicochemical; settings: phosphate buffered saline
# In short: (§2)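 Compound diluted from DMSO (or methanol) stock to 10 µM, 2% solvent final, n=2. Matrix was 0.1 M PBS pH 7.4, or […] HCl with 2 mg/mL NaCl adjusted to pH 1.2. Mixed on a shaker; sampled at nominal 5, 15, 30 and 60 min plus T=0. LC-MS/MS with internal standard; % remaining relative to T=0. Formation of parent also monitored.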
# Mus musculus [3] = test: Apparent half life in mouse plasma assessed as galiellalactone level at 10 mg/kg, po by LC-MS/MS analysis; type: ADME, organism-based; settings: in vivo; in short: as §1
# Mus musculus [4] = test: AUC (0 to t) in mouse plasma assessed as galiellalactone level at 10 mg/kg, po by LC-MS/MS analysis; type: ADME, organism-based; settings: in vivo; in short: as §1
# Mus musculus [5] = test: Cmax in mouse plasma assessed as galiellalactone level at 10 mg/kg, po by LC-MS/MS analysis; type: ADME, organism-based; parameters: dose 10 mg/kg, route oral; settings: in vivo; in short: as §1
# Mus musculus [6] = test: Tmax in mouse plasma assessed as galiellalactone level at 10 mg/kg, po by LC-MS/MS analysis; type: ADME, organism-based; settings: in vivo
# [7] = Antiproliferative activity against human DU145 cells after 72 hrs by WST-1 proliferation assay; type: functional, cell-based; settings: DU-145, 72 h
# In short: (§3)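 Cells in RPMI-1640 (DU145, LNCaP, LNCaP-IL6+) or HAM's F-12 (PC3) with 10% FBS. DU145 and LNCaP-IL6+ seeded at 2 000 cells/well, LNCaP and PC3 at 5 000 cells/well, adhered 24 h, then exposed to compound for 72 h. WST-1 absorbance read at 450 nm with 630 nm reference. Background subtracted; expressed as percent of untreated cells.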
# [8] = Half life of compound in acidic buffer at pH 1.2 at 10 uM by LC-MS analysis; type: physicochemical; in short: as §2
# Hepatocyte = test: Drug level in mouse hepatocytes treated with 3-beta-(N-Acetyl-L-cysteine methyl ester)-2a-beta,3-dihydrogaliellalactone measured after 2 hrs by UPLC-MS analysis; type: ADME, cell-based
# In short: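 Cryopreserved mouse hepatocytes in Celsis InVitro HI medium, pH 7.4, 37 °C, with 10 µM initial compound from DMSO stock. Sampled at 0 and 120 min, quenched with an equal volume of acetonitrile, analysed by UPLC/Q-TOF-MS. Viability checked by Trypan blue.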
# [9] = Half life in mouse plasma at 5 uM by LC-MS/MS analysis; type: ADME, cell-free
# In short: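 Plasma of each species incubated at 37 °C with compound at 5 µM initial, 1% DMSO, n=2. Simvastatin and eucatropine run as controls. Aliquots taken at 0, 5, 15, 30 and 60 min and quenched with acetonitrile containing internal standard, then analysed by LC-MS/MS.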
# PC-3 [10] = test: Antiproliferative activity against human PC3 cells at 3 uM after 72 hrs by WST-1 proliferation assay; type: functional, cell-based; in short: as §3
# LNCaP [11] = test: Cytotoxicity against human LNCAP cells expressing IL6 and pSTAT3 assessed as inhibition of cell viability at 3 uM after 72 hrs by WST-1 proliferation assay; type: functional, cell-based; in short: as §3
# LNCaP [12] = test: Cytotoxicity against human LNCAP cells assessed as inhibition of cell viability at 3 uM after 72 hrs by WST-1 proliferation assay; type: functional, cell-based; in short: as §3
# DU-145 [13] = test: Cytotoxicity against human DU145 cells expressing pSTAT3 assessed as inhibition of cell viability at 3 uM after 72 hrs by WST-1 proliferation assay; type: functional, cell-based; in short: as §3
# [14] = Tmax in mouse plasma at 1.25 mg/kg, iv by LC-MS/MS analysis; type: ADME, organism-based
# [15] = Apparent half life in mouse plasma at 10 mg/kg, po by LC-MS/MS analysis; type: ADME, organism-based; settings: read-out: t1/2(app); in short: as §1
# [16] = Volume of distribution in mouse plasma at 1.25 mg/kg, iv by LC-MS/MS analysis; type: ADME, organism-based
# [17] = Solubility of the compound in phosphate buffer saline at pH 7.4 by LC-MS analysis; type: physicochemical; settings: phosphate buffered saline
# PC-3 [18] = test: Cytotoxicity against human PC3 cells assessed as inhibition of cell viability at 3 uM after 72 hrs by WST-1 proliferation assay; type: functional, cell-based; in short: as §3
# [19] = Stability of compound assessed as compound disappearance measured after 2 hrs by LC-MS/MS analysis; type: physicochemical
# [20] = Drug metabolism in S9 intestinal fraction (unknown origin) assessed as glutathione conjugate formation; type: ADME
# [21] = Apparent half life in mouse plasma at 5 mg/kg, ip; type: ADME, organism-based
# [22] = Cmax in mouse plasma at 1.25 mg/kg, iv by LC-MS/MS analysis; type: ADME, organism-based; parameters: dose 1.25 mg/kg, route intravenous; in short: as §1
# LNCaP [23] = test: Antiproliferative activity against human LNCAP cells expressing IL6 and pSTAT3 at 3 uM after 72 hrs by WST-1 proliferation assay; type: functional, cell-based; in short: as §3
# [24] = Half life in mouse plasma by LC-MS/MS analysis; type: ADME, cell-free
# Mus musculus [25] = test: AUC (0 to infinity) in mouse plasma at 10 mg/kg, po by LC-MS/MS analysis; type: ADME, organism-based; parameters: dose 10 mg/kg, route oral, time infinity; settings: in vivo; in short: as §1
# [26] = Apparent permeability from apical to basolateral side in human Caco2 cells at 20 uM measured after 120 mins by UPLC-MS/MS analysis; type: ADME, cell-based; settings: Caco-2
# In short: (§4)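 Caco-2 monolayers in Hanks' balanced salt solution with 10 mM Hepes, pH 7.4. Apical and basolateral transport measured at 20 µM test item. Both compartments sampled at 0, 60 and 120 min and analysed by UPLC-MS/MS.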
# Mus musculus [27] = test: AUC (0 to t) in mouse plasma at 5 mg/kg, ip by LC-MS/MS analysis; type: ADME, organism-based; settings: in vivo; in short: as §1
# [28] = Apparent half life in mouse plasma at 1.25 mg/kg, iv by LC-MS/MS analysis; type: ADME, organism-based; settings: read-out: t1/2(app); in short: as §1
# [29] = Metabolic stability in mouse hepatocytes assessed as compound disappearance measured after 2 hrs by LC-MS/MS analysis; type: ADME, cell-based, Hepatocyte; settings: read-out: Drug degradation
# In short: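 Cryopreserved mouse hepatocytes incubated with an initial 10 µM test item (DMSO stock) in Celsis InVitro HI medium, pH 7.4, 37 °C. Cell viability checked by Trypan blue. Sampled at 0 and 120 min and stopped with an equal volume of acetonitrile. Analysed by UPLC/Q-TOF-MS.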
# DU-145 [30] = test: Antiproliferative activity against human DU145 cells expressing pSTAT3 at 3 uM after 72 hrs by WST-1 proliferation assay; type: functional, cell-based; in short: as §3
# Mus musculus [31] = test: AUC (0 to t) in mouse plasma at 10 mg/kg, po by LC-MS/MS analysis; type: ADME, organism-based; settings: in vivo; in short: as §1
# Mus musculus [32] = test: AUC (0 to t) in mouse plasma at 1.25 mg/kg, iv by LC-MS/MS analysis; type: ADME, organism-based; settings: in vivo; in short: as §1
# [33] = Efflux ratio of apparent permeability across apical to basolateral side over basolateral to apical side in human Caco2 cells at 20 uM measured after 120 mins by UPLC-MS/MS analysis; type: ADME, cell-based; settings: caco-2, 2 h; in short: as §4
# LNCaP [34] = test: Antiproliferative activity against human LNCAP cells at 3 uM after 72 hrs by WST-1 proliferation assay; type: functional, cell-based; in short: as §3
# [35] = Cmax in mouse plasma at 5 mg/kg, ip by LC-MS/MS analysis; type: ADME, organism-based; parameters: dose 5 mg/kg, route intraperitoneal; in short: as §1
# [36] = Clearance in mouse plasma at 1.25 mg/kg, iv by LC-MS/MS analysis; type: ADME, organism-based; in short: as §1
# Mus musculus [37] = test: AUC (0 to infinity) in mouse plasma at 1.25 mg/kg, iv by LC-MS/MS analysis; type: ADME, organism-based; parameters: dose 1.25 mg/kg, time infinity, route intravenous; settings: in vivo; in short: as §1
# Mus musculus [38] = test: AUC (0 to infinity) in mouse plasma at 5 mg/kg, ip by LC-MS/MS analysis; type: ADME, organism-based; parameters: dose 5 mg/kg, route intraperitoneal, time infinity; settings: in vivo; in short: as §1
# [39] = Tmax in mouse plasma at 5 mg/kg, ip by LC-MS/MS analysis; type: ADME, organism-based
smiles,measurement,setting,value
COC(=O)[C@H](CS[C@H]1C2C(=O)O[C@@H]3CC[C@H](C[C@@H]1C)[C@]23O)NC(=O)OC(C)(C)C (stereo partly drawn),AUC,Mus musculus [1],17 µg/mL/min
same,half-life at 10 µM,[2],> 2.5 h
same,t1/2(app),Mus musculus [3],5.8 h
same,AUCt,Mus musculus [4],11 µg/mL/min
same,Cmax,Mus musculus [5],52 ng/mL
same,Tmax,Mus musculus [6],0.25 h
COC(=O)[C@@H](N)CS[C@H]1C2C(=O)O[C@@H]3CC[C@H](C[C@@H]1C)[C@]23O (stereo partly drawn),AUC,Mus musculus [1],102 µg/mL/min
same,IC50,[7],4.51 µM
same,half-life at 10 µM,[2],0.367 h
same,half-life at 10 µM,[8],> 2.5 h
same,t1/2(app),Mus musculus [3],4.63 h
same,AUCt,Mus musculus [4],85 µg/mL/min
same,Cmax,Mus musculus [5],788 ng/mL
same,Tmax,Mus musculus [6],0.5 h
C[C@H]1C[C@H]2CC[C@H]3OC(=O)C([C@@H]1SC[C@H](NC(=O)CC[C@H](N)C(=O)O)C(=O)NCC(=O)O)[C@@]23O (stereo partly drawn),IC50,[7],6.14 µM
same,half-life at 10 µM,[2],> 2.5 h
CC(=O)N[C@@H](CS[C@H]1C2C(=O)O[C@@H]3CC[C@H](C[C@@H]1C)[C@]23O)C(=O)O (stereo partly drawn),half-life at 10 µM,[2],0.9 h
same,half-life at 10 µM,[8],1.9 h
same,Drug metabolism,Hepatocyte,metabolite_detected
C[C@@H]1C=C2C(=O)O[C@@H]3CC[C@H](C1)[C@]23O,half-life at 5 µM,[9],1.23 h
same,Activity,PC-3 [10],inactive
same,inhibition,LNCaP [11],Active
same,inhibition,LNCaP [12],inactive
same,inhibition,DU-145 [13],Active
same,IC50,[7],3.02 µM
same,Tmax,[14],5 min
same,half-life,[15],1.48 h
same,Vd,[16],1.4 L/kg
same,half-life at 10 µM,[2],> 9.8 h
same,solubility,[17],143 µM
same,inhibition,PC-3 [18],inactive
same,Stability,[19],Stable
same,Drug metabolism,[20],metabolite_detected
same,half-life,[21],2.4 h
same,Cmax,[22],2960 ng/mL
same,Activity,LNCaP [23],Active
same,half-life,[24],1.23 h
same,AUC,Mus musculus [25],6 µg/mL/min
same,"Papp A→B at 2 h, 20 µM",[26],65.9 ×10⁻⁶ cm/s
same,AUCt,Mus musculus [27],351 µg/mL/min
same,half-life,[28],2.17 h
same,metabolised at 2 h,[29],45%
same,Activity,DU-145 [30],Active
same,AUCt,Mus musculus [31],5 µg/mL/min
same,AUCt,Mus musculus [32],159 µg/mL/min
same,Ratio,[33],2
same,Drug metabolism,Hepatocyte,metabolite_detected
same,Activity,LNCaP [34],inactive
same,Cmax,[35],5520 ng/mL
same,clearance,[36],7.3 mL/min/kg
same,AUC,Mus musculus [37],171 µg/mL/min
same,AUC,Mus musculus [38],372 µg/mL/min
same,Tmax,[39],5 min
CCOC(=O)[C@H](CS[C@H]1C2C(=O)O[C@@H]3CC[C@H](C[C@@H]1C)[C@]23O)NC(C)=O (stereo partly drawn),AUC,Mus musculus [1],22 µg/mL/min
same,t1/2(app),Mus musculus [3],1.08 h
same,AUCt,Mus musculus [4],20 µg/mL/min
same,Cmax,Mus musculus [5],263 ng/mL
same,Tmax,Mus musculus [6],0.5 h
C[C@H]1C[C@H]2CC[C@H]3OC(=O)C([C@@H]1Sc1ccccc1)[C@@]23O (stereo partly drawn),AUC,Mus musculus [1],41 µg/mL/min
same,t1/2(app),Mus musculus [3],3.17 h
same,AUCt,Mus musculus [4],36 µg/mL/min
same,Cmax,Mus musculus [5],478 ng/mL
same,Tmax,Mus musculus [6],0.25 h
